Calls of active or inactive are those of the source. The rule behind the calls is not given here.

Holding throughout (assay type): cell-based
The target of test [1] is 5'-AMP-activated protein kinase catalytic subunit alpha-1 (Mus musculus) (UniProt Q5EG47). Kind of test: Activation of AMPKalpha in differentiated mouse C2C12 cells assessed as phosphorylated-AMPK level at 10 uM after 30 mins by Western blot analysis relative to control. Put shortly: (§1)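 C2C12 myoblasts seeded at 10^5 cells/well and differentiated at confluence in DMEM with 5% horse serum, medium changed every 48 h until myotubes formed. Myotubes exposed to compounds for 30 min, lysed in EBC buffer (50 mM Tris-HCl pH 7.6, 120 mM NaCl, 1 mM EDTA, 0.5% NP-40, 50 mM NaF). About 30 µg protein immunoblotted for phospho-AMPKα Thr172, phospho-ACC Ser79, total AMPK, β-actin.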
Background: A western blot detects proteins with antibodies after separation by electrophoresis.

The target is the same in test [2]. Kind of test: Activation of AMPKalpha in differentiated mouse C2C12 cells assessed as phosphorylated-ACC level at 10 uM after 30 mins by Western blot analysis relative to control. The method, boiled down:
as §1

The target is the same in test [3]. As to the kind of experiment: Activation of AMPKalpha in differentiated mouse C2C12 cells assessed as change in AMPK level at 10 uM after 30 mins by Western blot analysis relative to control. Put shortly: as §1

Sequence of 5'-AMP-activated protein kinase catalytic subunit alpha-1 (Mus musculus) (Q5EG47 whole entry): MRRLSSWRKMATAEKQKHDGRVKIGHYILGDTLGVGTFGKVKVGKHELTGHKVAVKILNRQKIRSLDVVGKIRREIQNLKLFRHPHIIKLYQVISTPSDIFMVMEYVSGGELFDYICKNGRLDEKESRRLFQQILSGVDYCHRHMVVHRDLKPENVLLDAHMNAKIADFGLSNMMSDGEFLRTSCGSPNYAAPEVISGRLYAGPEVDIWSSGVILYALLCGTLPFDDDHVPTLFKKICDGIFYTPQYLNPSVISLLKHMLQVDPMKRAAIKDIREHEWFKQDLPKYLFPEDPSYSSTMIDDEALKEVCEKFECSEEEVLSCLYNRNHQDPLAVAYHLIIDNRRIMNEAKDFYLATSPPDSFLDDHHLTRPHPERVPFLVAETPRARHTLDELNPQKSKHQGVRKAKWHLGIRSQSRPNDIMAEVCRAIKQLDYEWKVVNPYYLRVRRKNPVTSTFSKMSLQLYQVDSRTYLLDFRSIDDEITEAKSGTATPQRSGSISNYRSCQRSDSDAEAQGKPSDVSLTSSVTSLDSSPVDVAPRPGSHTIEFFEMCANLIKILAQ

In the case of `COc1ccc2c(oc3c4ccc(O)cc4oc(=O)c23)c1CC=C(C)C`, the outcome in test [1] and in test [2] was Active. In addition, the outcome in test [3] was inactive.

With `CC(C)=CCc1cc2c(cc1O)oc(=O)c1c3ccc(O)c(CC=C(C)C)c3oc21`, the outcome in test [1] and in test [2] was Active. Besides, the outcome in test [3] was inactive.

`COc1ccc2c(C=O)c(-c3ccc(O)cc3O)oc2c1CC=C(C)C`: the result in test [1] and in test [2] was Active. In test [3], the result was inactive.

As for `COc1cc([C@@H]2COc3cc(O)ccc32)c(OC)cc1O`, the outcome in test [1], in test [2] and in test [3] was inactive.

`CC(C)=CCc1cc(-c2oc3c(CC=C(C)C)c(O)ccc3c2C(=O)O)c(O)cc1O`: in test [2], the result was Active. For the same compound, the outcome in test [3] was inactive.

For the compound `COc1cc(C2(C=O)COc3cc(O)ccc32)c(OC)cc1O` (stereo not drawn), the outcome in test [1], in test [2] and in test [3] was inactive.

For the compound `CC(C)=CCc1c(O)ccc2c1oc1c3ccc(O)cc3oc(=O)c21`, the result in test [1] and in test [2] was Active. The outcome in test [3] was inactive.

Take `CC(C)=CCc1cc(-c2oc3c(CC=C(C)C)c(O)ccc3c2C=O)c(O)cc1O`: the result in test [1], in test [2] and in test [3] was inactive.

Values taken from ChEMBL document CHEMBL1157098, “AMP-activated protein kinase (AMPK) activation by benzofurans and coumestans isolated from Erythrina abyssinica” (J Nat Prod, 2010).
